# According to ChEMBL document CHEMBL4715736, “Identification of anticancer agents based on the thieno[2,3-b]pyridine and 1H-pyrazole molecular scaffolds” (2016):
# System: CCRF-CEM
# Assay: Growth inhibition of human CCRF-CEM cells assessed as cell growth at 10 uM incubated for 48 hrs by sulforhodamine B assay relative to control
# Assay type: functional
# Conditions: read-out: Activity
# Outline: (§1)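 NCI Developmental Therapeutics Program NCI60 panel. Compounds that were active in the 10 µM one-dose screen went on to dose–response testing. Growth at each concentration is expressed relative to untreated control (100%). GI50 (concentration giving 50% of maximal inhibition of proliferation) and TGI (concentration giving total growth inhibition) were derived from the curves.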
row,SMILES,growth at 10 µM
1,CC1(C)CCc2cc(-c3ccn(S(=O)(=O)c4ccccc4)n3)ccc2O1,65.6%

# System: HL-60(TB)
# Assay: Growth inhibition of human HL-60(TB) cells assessed as cell growth at 10 uM incubated for 48 hrs by sulforhodamine B assay relative to control
# Assay type: functional
# Conditions: read-out: Activity
# Outline: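 Screened by the NCI Developmental Therapeutics Program on its panel of 60 human tumour cell lines. Compounds were first tested at a single 10 µM dose, and compounds active there went to dose-response curves. Growth is expressed relative to untreated control (100%). GI50 (50% of maximal proliferation inhibition) and TGI (total growth inhibition) were derived from the dose-response data.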
row,SMILES,growth at 10 µM
1,CC1(C)CCc2cc(-c3ccn(S(=O)(=O)c4ccccc4)n3)ccc2O1,89.4%

# System: MOLT-4
# Assay: Growth inhibition of human MOLT-4 cells assessed as cell growth at 10 uM incubated for 48 hrs by sulforhodamine B assay relative to control
# Assay type: functional
# Conditions: read-out: Activity
# Outline: (§2)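 Submitted to the NCI Developmental Therapeutics Program for the NCI60 human tumour cell line panel. First screen at a single 10 µM concentration. Read-out is growth relative to untreated control cells set at 100%.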
row,SMILES,growth at 10 µM
1,CC1(C)CCc2cc(-c3ccn(S(=O)(=O)c4ccccc4)n3)ccc2O1,61.5%

# System: A549
# Assay: Growth inhibition of human A549/ATCC cells assessed as cell growth at 10 uM incubated for 48 hrs by sulforhodamine B assay relative to control
# Assay type: functional
# Conditions: read-out: Activity
# Outline: as §1
row,SMILES,growth at 10 µM
1,CC1(C)CCc2cc(-c3ccn(S(=O)(=O)c4ccccc4)n3)ccc2O1,77.6%

# System: HOP-62
# Assay: Growth inhibition of human HOP-62 cells assessed as cell growth at 10 uM incubated for 48 hrs by sulforhodamine B assay relative to control
# Assay type: functional
# Conditions: read-out: Activity
# Outline: as §2
row,SMILES,growth at 10 µM
1,CC1(C)CCc2cc(-c3ccn(S(=O)(=O)c4ccccc4)n3)ccc2O1,108%

# System: HOP-92
# Assay: Growth inhibition of human HOP-92 cells assessed as cell growth at 10 uM incubated for 48 hrs by sulforhodamine B assay relative to control
# Assay type: functional
# Conditions: read-out: Activity
# Outline: as §2
row,SMILES,growth at 10 µM
1,CC1(C)CCc2cc(-c3ccn(S(=O)(=O)c4ccccc4)n3)ccc2O1,60%

# System: NCI-H226
# Assay: Growth inhibition of human NCI-H226 cells assessed as cell growth at 10 uM incubated for 48 hrs by sulforhodamine B assay relative to control
# Assay type: functional
# Conditions: read-out: Activity
# Outline: as §2
row,SMILES,growth at 10 µM
1,CC1(C)CCc2cc(-c3ccn(S(=O)(=O)c4ccccc4)n3)ccc2O1,69.7%

# System: NCI-H322M
# Assay: Growth inhibition of human NCI-H322M cells assessed as cell growth at 10 uM incubated for 48 hrs by sulforhodamine B assay relative to control
# Assay type: functional
# Conditions: read-out: Activity
# Outline: as §2
row,SMILES,growth at 10 µM
1,CC1(C)CCc2cc(-c3ccn(S(=O)(=O)c4ccccc4)n3)ccc2O1,91.7%

# System: NCI-H460
# Assay: Growth inhibition of human NCI-H460 cells assessed as cell growth at 10 uM incubated for 48 hrs by sulforhodamine B assay relative to control
# Assay type: functional
# Conditions: read-out: Activity
# Outline: as §2
row,SMILES,growth at 10 µM
1,CC1(C)CCc2cc(-c3ccn(S(=O)(=O)c4ccccc4)n3)ccc2O1,72.8%

# System: HCT-116
# Assay: Growth inhibition of human HCT-116 cells assessed as cell growth at 10 uM incubated for 48 hrs by sulforhodamine B assay relative to control
# Assay type: functional
# Conditions: read-out: Activity
# Outline: as §2
row,SMILES,growth at 10 µM
1,CC1(C)CCc2cc(-c3ccn(S(=O)(=O)c4ccccc4)n3)ccc2O1,62.7%

# System: HCT-15
# Assay: Growth inhibition of human HCT-15 cells assessed as cell growth at 10 uM incubated for 48 hrs by sulforhodamine B assay relative to control
# Assay type: functional
# Conditions: read-out: Activity
# Outline: as §2
row,SMILES,growth at 10 µM
1,CC1(C)CCc2cc(-c3ccn(S(=O)(=O)c4ccccc4)n3)ccc2O1,64.9%

# System: KM12
# Assay: Growth inhibition of human KM12 cells assessed as cell growth at 10 uM incubated for 48 hrs by sulforhodamine B assay relative to control
# Assay type: functional
# Conditions: read-out: Activity
# Outline: as §2
row,SMILES,growth at 10 µM
1,CC1(C)CCc2cc(-c3ccn(S(=O)(=O)c4ccccc4)n3)ccc2O1,71.5%

# System: SF-295
# Assay: Growth inhibition of human SF-295 cells assessed as cell growth at 10 uM incubated for 48 hrs by sulforhodamine B assay relative to control
# Assay type: functional
# Conditions: read-out: Activity
# Outline: (§3)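 Run by the NCI Developmental Therapeutics Program as part of its 60-line human tumour panel. Each compound tested at a single 10 µM dose. Growth expressed as % relative to untreated control cells (100%).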
row,SMILES,growth at 10 µM
1,CC1(C)CCc2cc(-c3ccn(S(=O)(=O)c4ccccc4)n3)ccc2O1,81.4%

# System: SF-539
# Assay: Growth inhibition of human SF-539 cells assessed as cell growth at 10 uM incubated for 48 hrs by sulforhodamine B assay relative to control
# Assay type: functional
# Conditions: read-out: Activity
# Outline: as §3
row,SMILES,growth at 10 µM
1,CC1(C)CCc2cc(-c3ccn(S(=O)(=O)c4ccccc4)n3)ccc2O1,92.8%

# System: SNB-75
# Assay: Growth inhibition of human SNB-75 cells assessed as cell growth at 10 uM incubated for 48 hrs by sulforhodamine B assay relative to control
# Assay type: functional
# Conditions: read-out: Activity
# Outline: as §3
row,SMILES,growth at 10 µM
1,CC1(C)CCc2cc(-c3ccn(S(=O)(=O)c4ccccc4)n3)ccc2O1,78.9%

# System: U-251
# Assay: Growth inhibition of human U-251 cells assessed as cell growth at 10 uM incubated for 48 hrs by sulforhodamine B assay relative to control
# Assay type: functional
# Conditions: read-out: Activity
# Outline: as §3
row,SMILES,growth at 10 µM
1,CC1(C)CCc2cc(-c3ccn(S(=O)(=O)c4ccccc4)n3)ccc2O1,72.3%

# System: Malme-3M
# Assay: Growth inhibition of human Malme-3M cells assessed as cell growth at 10 uM incubated for 48 hrs by sulforhodamine B assay relative to control
# Assay type: functional
# Conditions: read-out: Activity
# Outline: as §2
row,SMILES,growth at 10 µM
1,CC1(C)CCc2cc(-c3ccn(S(=O)(=O)c4ccccc4)n3)ccc2O1,99.3%

# System: M14
# Assay: Growth inhibition of human M14 cells assessed as cell growth at 10 uM incubated for 48 hrs by sulforhodamine B assay relative to control
# Assay type: functional
# Conditions: read-out: Activity
# Outline: as §2
row,SMILES,growth at 10 µM
1,CC1(C)CCc2cc(-c3ccn(S(=O)(=O)c4ccccc4)n3)ccc2O1,61%

# System: MDA-MB-435
# Assay: Growth inhibition of human MDA-MB-435 cells assessed as cell growth at 10 uM incubated for 48 hrs by sulforhodamine B assay relative to control
# Assay type: functional
# Conditions: read-out: Activity
# Outline: as §2
row,SMILES,growth at 10 µM
1,CC1(C)CCc2cc(-c3ccn(S(=O)(=O)c4ccccc4)n3)ccc2O1,79%

# System: SK-MEL-28
# Assay: Growth inhibition of human SK-MEL-28 cells assessed as cell growth at 10 uM incubated for 48 hrs by sulforhodamine B assay relative to control
# Assay type: functional
# Conditions: read-out: Activity
# Outline: as §3
row,SMILES,growth at 10 µM
1,CC1(C)CCc2cc(-c3ccn(S(=O)(=O)c4ccccc4)n3)ccc2O1,97.2%

# System: SK-MEL-5
# Assay: Growth inhibition of human SK-MEL-5 cells assessed as cell growth at 10 uM incubated for 48 hrs by sulforhodamine B assay relative to control
# Assay type: functional
# Conditions: read-out: Activity
# Outline: as §3
row,SMILES,growth at 10 µM
1,CC1(C)CCc2cc(-c3ccn(S(=O)(=O)c4ccccc4)n3)ccc2O1,75.7%

# System: UACC-257
# Assay: Growth inhibition of human UACC-257 cells assessed as cell growth at 10 uM incubated for 48 hrs by sulforhodamine B assay relative to control
# Assay type: functional
# Conditions: read-out: Activity
# Outline: as §3
row,SMILES,growth at 10 µM
1,CC1(C)CCc2cc(-c3ccn(S(=O)(=O)c4ccccc4)n3)ccc2O1,82.7%

# System: UACC-62
# Assay: Growth inhibition of human UACC-62 cells assessed as cell growth at 10 uM incubated for 48 hrs by sulforhodamine B assay relative to control
# Assay type: functional
# Conditions: read-out: Activity
# Outline: as §3
row,SMILES,growth at 10 µM
1,CC1(C)CCc2cc(-c3ccn(S(=O)(=O)c4ccccc4)n3)ccc2O1,73.3%

# System: IGROV-1
# Assay: Growth inhibition of human IGROV-1 cells assessed as cell growth at 10 uM incubated for 48 hrs by sulforhodamine B assay relative to control
# Assay type: functional
# Conditions: read-out: Activity
# Outline: as §2
row,SMILES,growth at 10 µM
1,CC1(C)CCc2cc(-c3ccn(S(=O)(=O)c4ccccc4)n3)ccc2O1,96.4%

# System: OVCAR-3
# Assay: Growth inhibition of human OVCAR-3 cells assessed as cell growth at 10 uM incubated for 48 hrs by sulforhodamine B assay relative to control
# Assay type: functional
# Conditions: read-out: Activity
# Outline: as §3
row,SMILES,growth at 10 µM
1,CC1(C)CCc2cc(-c3ccn(S(=O)(=O)c4ccccc4)n3)ccc2O1,81.4%

# System: OVCAR-5
# Assay: Growth inhibition of human OVCAR-5 cells assessed as cell growth at 10 uM incubated for 48 hrs by sulforhodamine B assay relative to control
# Assay type: functional
# Conditions: read-out: Activity
# Outline: as §3
row,SMILES,growth at 10 µM
1,CC1(C)CCc2cc(-c3ccn(S(=O)(=O)c4ccccc4)n3)ccc2O1,89.7%

# System: NCI/ADR-RES
# Assay: Growth inhibition of human NCI/ADR-RES cells assessed as cell growth at 10 uM incubated for 48 hrs by sulforhodamine B assay relative to control
# Assay type: functional
# Conditions: read-out: Activity
# Outline: as §2
row,SMILES,growth at 10 µM
1,CC1(C)CCc2cc(-c3ccn(S(=O)(=O)c4ccccc4)n3)ccc2O1,76%

# System: A498
# Assay: Growth inhibition of human A498 cells assessed as cell growth at 10 uM incubated for 48 hrs by sulforhodamine B assay relative to control
# Assay type: functional
# Conditions: read-out: Activity
# Outline: as §1
row,SMILES,growth at 10 µM
1,CC1(C)CCc2cc(-c3ccn(S(=O)(=O)c4ccccc4)n3)ccc2O1,65.4%

# System: RXF 393
# Assay: Growth inhibition of human RXF 393 cells assessed as cell growth at 10 uM incubated for 48 hrs by sulforhodamine B assay relative to control
# Assay type: functional
# Conditions: read-out: Activity
# Outline: as §3
row,SMILES,growth at 10 µM
1,CC1(C)CCc2cc(-c3ccn(S(=O)(=O)c4ccccc4)n3)ccc2O1,81.7%

# System: SN12C
# Assay: Growth inhibition of human SN12C cells assessed as cell growth at 10 uM incubated for 48 hrs by sulforhodamine B assay relative to control
# Assay type: functional
# Conditions: read-out: Activity
# Outline: as §3
row,SMILES,growth at 10 µM
1,CC1(C)CCc2cc(-c3ccn(S(=O)(=O)c4ccccc4)n3)ccc2O1,98.8%

# System: UO-31
# Assay: Growth inhibition of human UO-31 cells assessed as cell growth at 10 uM incubated for 48 hrs by sulforhodamine B assay relative to control
# Assay type: functional
# Conditions: read-out: Activity
# Outline: as §3
row,SMILES,growth at 10 µM
1,CC1(C)CCc2cc(-c3ccn(S(=O)(=O)c4ccccc4)n3)ccc2O1,63.6%

# System: PC-3
# Assay: Growth inhibition of human PC-3 cells assessed as cell growth at 10 uM incubated for 48 hrs by sulforhodamine B assay relative to control
# Assay type: functional
# Conditions: read-out: Activity
# Outline: as §3
row,SMILES,growth at 10 µM
1,CC1(C)CCc2cc(-c3ccn(S(=O)(=O)c4ccccc4)n3)ccc2O1,61.8%

# System: Hs-578T
# Assay: Growth inhibition of human Hs-578T cells assessed as cell growth at 10 uM incubated for 48 hrs by sulforhodamine B assay relative to control
# Assay type: functional
# Conditions: read-out: Activity
# Outline: as §2
row,SMILES,growth at 10 µM
1,CC1(C)CCc2cc(-c3ccn(S(=O)(=O)c4ccccc4)n3)ccc2O1,90.1%

# System: MDA-MB-468
# Assay: Growth inhibition of human MDA-MB-468 cells assessed as cell growth at 10 uM incubated for 48 hrs by sulforhodamine B assay relative to control
# Assay type: functional
# Conditions: read-out: Activity
# Outline: as §2
row,SMILES,growth at 10 µM
1,CC1(C)CCc2cc(-c3ccn(S(=O)(=O)c4ccccc4)n3)ccc2O1,54.6%
